{
  "source": "ChEMBL document CHEMBL1146290",
  "about": "“Core exploration in optimization of chemokine receptor CCR4 antagonists” (Bioorg Med Chem Lett, 2007)",
  "key": {"[1]": {"molecular_target": "T1, C-C chemokine receptor type 4 (Homo sapiens, UniProt P51679)", "T1 sequence (P51679 whole entry)": "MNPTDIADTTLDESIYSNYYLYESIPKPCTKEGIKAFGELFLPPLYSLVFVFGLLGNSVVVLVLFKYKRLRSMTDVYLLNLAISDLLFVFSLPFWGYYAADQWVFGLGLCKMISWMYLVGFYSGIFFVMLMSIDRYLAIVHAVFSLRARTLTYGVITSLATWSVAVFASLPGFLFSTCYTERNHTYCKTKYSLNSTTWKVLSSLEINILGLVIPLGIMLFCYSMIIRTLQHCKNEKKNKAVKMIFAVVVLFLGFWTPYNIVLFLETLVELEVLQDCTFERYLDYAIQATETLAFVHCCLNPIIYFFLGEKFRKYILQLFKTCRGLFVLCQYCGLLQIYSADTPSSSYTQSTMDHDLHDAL", "test": "Displacement of [125I]MDC from human CCR4 expressed in HEK293 cells", "format": "cell-based"}, "[2]": {"test": "Metabolic stability in human microsomes", "format": "ADME, Microsome"}, "[3]": {"molecular_target": "T2, C-C chemokine receptor type 4 (Mus musculus) (UniProt P51680)", "T2 sequence (whole entry)": "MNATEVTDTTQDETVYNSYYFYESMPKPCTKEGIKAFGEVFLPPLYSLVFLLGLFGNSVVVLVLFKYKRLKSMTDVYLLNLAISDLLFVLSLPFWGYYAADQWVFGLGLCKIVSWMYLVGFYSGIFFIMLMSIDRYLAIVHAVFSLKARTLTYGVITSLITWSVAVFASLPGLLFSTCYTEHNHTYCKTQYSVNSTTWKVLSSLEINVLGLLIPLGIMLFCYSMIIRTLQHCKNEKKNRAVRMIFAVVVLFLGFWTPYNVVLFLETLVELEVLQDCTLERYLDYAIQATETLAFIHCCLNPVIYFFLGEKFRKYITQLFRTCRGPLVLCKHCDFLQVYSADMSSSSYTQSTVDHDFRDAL", "test": "Inhibition of ovalbumin-induced eosinophil infiltration in sc dosed BALB/c mouse allergic inflammation model"}, "[4]": {"molecular_target": "T2, C-C chemokine receptor type 4 (Mus musculus)", "test": "Inhibition of ovalbumin-induced eosinophil infiltration in BALB/c mouse allergic inflammation model at 30 mg/kg, sc"}, "[5]": {"molecular_target": "T1, C-C chemokine receptor type 4", "test": "Antagonist activity at human CCR4 expressed in CEMS529 cells assessed as effect on calcium mobilization", "format": "functional, cell-based"}, "[6]": {"test": "Toxicity in human immortalized hepatocytes", "format": "cell-based, Hepatocyte"}, "[7]": {"test": "Carcinogenicity in SOS chromotest", "format": "ADME"}, "[8]": {"molecular_target": "CYP450 (isoform not stated) (Homo sapiens, UniProt P04798+P05177+P05181+P08684+P10632+P10635+P11509+P11712+P13584+P20813+P20815+P20853+P24462+P24903+P33260+P33261+P51589+P78329+P98187+Q02928+Q08477+Q16678+Q16696+Q5TCH4+Q6VVX0+Q7Z449+Q8TAV3+Q96SQ9+Q9HB55)", "test": "Inhibition of CYP450", "format": "ADME"}, "[9]": {"molecular_target": "T2, C-C chemokine receptor type 4 (Mus musculus)", "test": "Inhibition of ovalbumin-induced eosinophil infiltration in BALB/c mouse allergic inflammation model at 5 mg/kg, po", "format": "functional, organism-based", "design": "dose 5 mg/kg", "method_in_brief": "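Mice previously immunized with ovalbumin; dexamethasone given orally at 5 mg/kg as reference control. Total leukocytes, total eosinophils and percent eosinophils counted in bronchoalveolar lavage fluid. Seven to eight mice per group; means ± SEM; significance versus vehicle group by ANOVA with Dunnett's test (p < 0.05).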"}},
  "note": "Activity calls are given as the source filed them. The calls are words filed in the database; no cut-off is given here.",
  "data": [
    {"smiles": "CCN(CC)CCCC(C)Nc1nc(NCc2ccc(Cl)cc2Cl)nc2ncn(CC)c12", "note": "(configuration not stated)", "values": [
      {"measurement": "IC50", "setting": "[1]", "result": 2600, "unit": "nM"}
    ]},
    {"smiles": "O=C([C@@H]1CCCCN1)N1CCN(c2nc(NCc3ccc(Cl)cc3Cl)c3cccnc3n2)CC1", "values": [
      {"measurement": "Stability", "setting": "[2]", "result": 0.003, "unit": "nmol/mg/min"},
      {"measurement": "ED50", "setting": "[3]", "result": 10, "unit": "mg/kg"},
      {"measurement": "Activity", "setting": "[4]", "result": "Active"}
    ]},
    {"smiles": "CCN(CC)C(C)CCCNc1nccc(NCc2ccc(Cl)cc2Cl)n1.N", "note": "(configuration not stated)", "values": [
      {"measurement": "IC50", "setting": "[1]", "result": 280, "unit": "nM"},
      {"measurement": "Stability", "setting": "[2]", "result": 0.1, "unit": "nmol/mg/min"},
      {"measurement": "IC50", "setting": "[5]", "result": 800, "unit": "nM"},
      {"measurement": "IC50", "setting": "[6]", "result": "> 40000", "unit": "nM"},
      {"measurement": "Activity", "setting": "[7]", "result": "Non-toxic"},
      {"measurement": "IC50", "setting": "[8]", "result": "> 1000", "unit": "nM"}
    ]},
    {"smiles": "CCN(CC)CCCC(C)Nc1nc(NC)nc(NCc2ccc(Cl)cc2Cl)n1", "note": "(configuration not stated)", "values": [
      {"measurement": "IC50", "setting": "[1]", "result": 3600, "unit": "nM"}
    ]},
    {"smiles": "O=C([C@@H]1CCCN1)N1CCN(c2nc(NCc3ccc(Cl)cc3Cl)c3cccnc3n2)CC1", "values": [
      {"measurement": "IC50", "setting": "[1]", "result": 80, "unit": "nM"}
    ]},
    {"smiles": "CCN(CC)CCCC(C)Nc1nc(NCc2ccc(Cl)cc2Cl)c2c(ncn2CC)n1", "note": "(configuration not stated)", "values": [
      {"measurement": "IC50", "setting": "[1]", "result": 1100, "unit": "nM"}
    ]},
    {"smiles": "CCN(CC)CCCC(C)Nc1ncc2ncn(Cc3ccc(Cl)cc3Cl)c2n1", "note": "(configuration not stated)", "values": [
      {"measurement": "IC50", "setting": "[1]", "result": 820, "unit": "nM"}
    ]},
    {"smiles": "CCN(CC)CCCC(C)Nc1nc(NCc2ccc(Cl)cc2Cl)nc2nc[nH]c12", "note": "(configuration not stated)", "values": [
      {"measurement": "IC50", "setting": "[1]", "result": 2100, "unit": "nM"}
    ]},
    {"smiles": "CCN(CC)CCCC(C)Nc1ncc2c(ncn2Cc2ccc(Cl)cc2Cl)n1", "note": "(configuration not stated)", "values": [
      {"measurement": "IC50", "setting": "[1]", "result": 830, "unit": "nM"}
    ]},
    {"smiles": "CCN(CC)CCCC(C)Nc1ccc2cnn(Cc3ccc(Cl)cc3Cl)c2n1", "note": "(configuration not stated)", "values": [
      {"measurement": "IC50", "setting": "[1]", "result": 280, "unit": "nM"}
    ]},
    {"smiles": "CCN(CC)CCCC(C)Nc1nc(NCc2ccc(Cl)cc2Cl)c2[nH]cnc2n1", "note": "(configuration not stated)", "values": [
      {"measurement": "IC50", "setting": "[1]", "result": 4900, "unit": "nM"}
    ]},
    {"smiles": "C[C@@H]1C[C@H]2[C@@H]3CCC4=CC(=O)C=C[C@]4(C)[C@@]3(F)[C@@H](O)C[C@]2(C)[C@@]1(O)C(=O)CO", "values": [
      {"measurement": "Activity", "setting": "[9]", "result": "Active"}
    ]},
    {"smiles": "CCN(CC)CCCC(C)Nc1nc(NCc2ccc(Cl)cc2Cl)nc2ccccc12", "note": "(configuration not stated)", "values": [
      {"measurement": "IC50", "setting": "[1]", "result": 1910, "unit": "nM"}
    ]},
    {"smiles": "CCN(CC)CCCC(C)Nc1nc(NCc2ccc(Cl)cc2Cl)c2ccccc2n1", "note": "(configuration not stated)", "values": [
      {"measurement": "IC50", "setting": "[1]", "result": 500, "unit": "nM"}
    ]},
    {"smiles": "CCN(CC)CCCC(C)Nc1nc(NCc2ccc(Cl)cc2Cl)c2cccnc2n1", "note": "(configuration not stated)", "values": [
      {"measurement": "IC50", "setting": "[1]", "result": 140, "unit": "nM"}
    ]}
  ]
}
